The M2OR odorant receptor database
Numbering of substitutions follows the chain as printed.

test system: T1, OR2W1; settings: stereoisomer not certain
T1 sequence (whole entry): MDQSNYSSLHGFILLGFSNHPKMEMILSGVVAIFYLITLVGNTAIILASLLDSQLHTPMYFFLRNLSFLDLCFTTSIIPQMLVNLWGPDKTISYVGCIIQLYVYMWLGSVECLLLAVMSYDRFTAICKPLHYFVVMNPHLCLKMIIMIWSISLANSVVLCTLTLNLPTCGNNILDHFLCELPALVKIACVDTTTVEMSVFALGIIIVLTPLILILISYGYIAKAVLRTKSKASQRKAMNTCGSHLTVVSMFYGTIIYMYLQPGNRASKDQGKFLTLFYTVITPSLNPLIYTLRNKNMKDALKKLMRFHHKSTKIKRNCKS
Method in brief: (§1)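 Values were gathered from published papers (main text and supplementary material), with extra details requested from the original authors when needed, and checked for typos and inconsistencies. Each receptor–molecule pair is called responsive (active) if the original authors judged the measured signal statistically different from baseline, and non-responsive (inactive) otherwise. Assay methods varied by source, often transient mammalian cell-line luciferase assays. Recorded details include cell line, G-protein, co-transfected protein and tags.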

Row | Structure (SMILES) | odorant receptor agonist call
1 | C=C(C)C1CC=C(C)CC1 (stereo not drawn) | active
2 | CCCC1CCCC(=O)O1 (stereo not drawn) | active
3 | CCCCCCCC1CCC(=O)O1 (stereo not drawn) | active
4 | CC(=O)OCC=Cc1ccccc1 | active
5 | CC(=O)OCCc1ccccc1 | active
6 | CCCSSSCCC | active
7 | CCCCCC=CC=O | active
8 | CCCC(=O)OC | active
9 | CCOC(=O)CC(C)C | active

test system: T2, OR2W1; settings: stereoisomer not certain
T2 sequence (whole entry): T1 sequence (whole entry) with M81V, N296D
Method in brief: as §1

Row | Structure (SMILES) | odorant receptor agonist call
10 | C=C(C)C1CC=C(C)CC1 (stereo not drawn) | active
11 | CCCC1CCCC(=O)O1 (stereo not drawn) | inactive
12 | CCCCCCCC1CCC(=O)O1 (stereo not drawn) | active
13 | CC(=O)OCC=Cc1ccccc1 | active
14 | CC(=O)OCCc1ccccc1 | active
15 | CCCSSSCCC | inactive
16 | CCCCCC=CC=O | inactive
17 | CCCC(=O)OC | active
18 | CCOC(=O)CC(C)C | inactive
